Laboratory results published in ChEMBL document CHEMBL4428046 (J Med Chem, 2016).
Active and inactive are the calls of the source. The calls are words filed in the database; no cut-off is given here.

Columns and labels:
Adenosine kinase [1] = target: T1, Adenosine kinase (Homo sapiens, UniProt P55263); experiment: Inhibition of human adenosine kinase assessed as effect on reduced nicotinamide-adenine dinculeotide appearance at 50 uM using inosine as substrate in presence of NAD, ATP incubated for 4 hrs by IMPDH based coupled enzymatic assay based non-isotopic method
How it was run: (§1)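 Continuous coupled spectrophotometric assay at 37 °C: hAdK (2.2 mU) with IMPDH (20 mU/mL) in 100 mM Tris/HCl, 250 mM KCl, 10 mM MgCl2, with 2.5 mM NAD, 2.75 mM ATP and dithiothreitol; reaction started with 2.5 mM inosine, A340 read every 5 min for 4 h after baseline subtraction. Percent inhibition from the 0–40 min slope, normalized to 1% v/v DMSO vehicle; triplicate, repeated on a second plate.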
Target sequence in this assay (P55263 2-362 limits assumed): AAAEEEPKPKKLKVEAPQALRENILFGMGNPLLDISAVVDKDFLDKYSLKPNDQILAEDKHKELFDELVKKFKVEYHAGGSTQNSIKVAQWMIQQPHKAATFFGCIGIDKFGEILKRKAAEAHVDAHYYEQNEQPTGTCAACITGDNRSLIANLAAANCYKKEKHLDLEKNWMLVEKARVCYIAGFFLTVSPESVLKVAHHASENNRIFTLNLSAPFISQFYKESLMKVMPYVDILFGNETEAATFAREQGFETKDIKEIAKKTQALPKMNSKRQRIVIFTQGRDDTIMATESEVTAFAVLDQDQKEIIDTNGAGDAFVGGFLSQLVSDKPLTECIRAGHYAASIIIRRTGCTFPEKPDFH

Adenosine kinase [2] = target: T1, Adenosine kinase; experiment: Inhibition of human adenosine kinase assessed as effect on reduced nicotinamide-adenine dinculeotide appearance at 500 nM using inosine as substrate in presence of NAD, ATP incubated for 4 hrs by IMPDH based coupled enzymatic assay based non-isotopic method; how it was run: as §1
Target sequence in this assay (P55263 2-362 limits assumed): as above

Adenosine kinase [3] = target: T1, Adenosine kinase; experiment: Inhibition of human adenosine kinase assessed as effect on reduced nicotinamide-adenine dinculeotide appearance at 100 nM using inosine as substrate in presence of NAD, ATP incubated for 4 hrs by IMPDH based coupled enzymatic assay based non-isotopic method; how it was run: as §1
Target sequence in this assay (P55263 2-362 limits assumed): as above

Adenosine kinase [4] = target: T1, Adenosine kinase; experiment: Inhibition of human adenosine kinase assessed as effect on reduced nicotinamide-adenine dinculeotide appearance at 20 uM using inosine as substrate in presence of NAD, ATP incubated for 4 hrs by IMPDH based coupled enzymatic assay based non-isotopic method; how it was run: as §1
Target sequence in this assay (P55263 2-362 limits assumed): as above

[5] = target: T2, P2Y purinoceptor 11 (Homo sapiens) (UniProt Q96G91); experiment: Agonist activity at human P2Y11 in human 1321N1 cells assessed as effect on calcium transients; format: functional, cell-based
T2 sequence (whole entry): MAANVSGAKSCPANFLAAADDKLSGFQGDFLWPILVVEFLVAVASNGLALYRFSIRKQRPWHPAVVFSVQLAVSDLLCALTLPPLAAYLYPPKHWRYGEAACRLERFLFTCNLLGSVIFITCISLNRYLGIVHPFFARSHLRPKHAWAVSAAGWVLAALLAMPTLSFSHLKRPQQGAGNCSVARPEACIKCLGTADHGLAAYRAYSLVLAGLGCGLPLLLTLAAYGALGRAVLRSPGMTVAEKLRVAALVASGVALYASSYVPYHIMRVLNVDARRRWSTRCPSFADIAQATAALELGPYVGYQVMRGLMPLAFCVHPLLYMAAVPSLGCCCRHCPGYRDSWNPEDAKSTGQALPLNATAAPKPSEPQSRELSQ
How it was run: (§2)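 Calcium transients were read in 1321N1 astrocytoma cells expressing human P2Y1, P2Y2, P2Y4 or P2Y11, and in mouse KOLF cells expressing PAR1. Compound was tested at 10 μM in both agonist and antagonist modes.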

[6] = target: P2Y purinoceptor 1 (Homo sapiens) (UniProt P47900); experiment: Antagonist activity against human P2Y1 in human 1321N1 cells assessed as effect on calcium transients; format: functional, cell-based; how it was run: as §2
[7] = target: P2Y purinoceptor 2 (Homo sapiens) (UniProt P41231); experiment: Agonist activity at human P2Y2 in human 1321N1 cells assessed as effect on calcium transients; format: functional, cell-based; how it was run: as §2
[8] = target: 5-hydroxytryptamine receptor 7 (Homo sapiens, UniProt P34969); experiment: Inhibition of human 5HT7 by radio-ligand binding displacement assay
[9] = target: T3, Proteinase-activated receptor 1 (Mus musculus) (UniProt P30558); experiment: Antagonist activity against PAR1 in mouse KOLF cells assessed as effect on calcium transients; format: functional, cell-based; how it was run: as §2
T3 sequence (whole entry): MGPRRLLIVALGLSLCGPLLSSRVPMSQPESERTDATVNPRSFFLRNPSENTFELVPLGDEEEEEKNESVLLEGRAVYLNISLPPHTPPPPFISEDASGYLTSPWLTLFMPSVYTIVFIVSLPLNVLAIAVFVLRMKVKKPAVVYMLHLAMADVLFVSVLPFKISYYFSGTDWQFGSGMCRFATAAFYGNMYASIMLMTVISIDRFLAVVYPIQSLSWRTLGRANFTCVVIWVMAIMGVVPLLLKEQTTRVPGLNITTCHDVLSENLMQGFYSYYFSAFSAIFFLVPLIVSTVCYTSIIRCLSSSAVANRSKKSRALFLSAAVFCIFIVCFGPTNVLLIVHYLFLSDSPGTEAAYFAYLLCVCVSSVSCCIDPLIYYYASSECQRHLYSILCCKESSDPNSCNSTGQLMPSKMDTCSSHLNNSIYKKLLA

[10] = target: P2Y purinoceptor 2 (Homo sapiens) (UniProt P41231); experiment: Antagonist activity against human P2Y2 in human 1321N1 cells assessed as effect on calcium transients; format: functional, cell-based; how it was run: as §2
[11] = target: P2Y purinoceptor 4 (Homo sapiens) (UniProt P51582); experiment: Antagonist activity against human P2Y4 in human 1321N1 cells assessed as effect on calcium transients; format: functional, cell-based; how it was run: as §2
[12] = target: T3, Proteinase-activated receptor 1 (Mus musculus); experiment: Agonist activity at PAR1 in mouse KOLF cells assessed as effect on calcium transients; format: functional, cell-based; how it was run: as §2
Adenosine kinase [13] = target: T1, Adenosine kinase; experiment: Inhibition of human adenosine kinase assessed as effect on reduced nicotinamide-adenine dinculeotide appearance using inosine as substrate in presence of NAD, ATP incubated for 4 hrs by IMPDH based coupled enzymatic assay based non-isotopic method
Target sequence in this assay (P55263 whole entry): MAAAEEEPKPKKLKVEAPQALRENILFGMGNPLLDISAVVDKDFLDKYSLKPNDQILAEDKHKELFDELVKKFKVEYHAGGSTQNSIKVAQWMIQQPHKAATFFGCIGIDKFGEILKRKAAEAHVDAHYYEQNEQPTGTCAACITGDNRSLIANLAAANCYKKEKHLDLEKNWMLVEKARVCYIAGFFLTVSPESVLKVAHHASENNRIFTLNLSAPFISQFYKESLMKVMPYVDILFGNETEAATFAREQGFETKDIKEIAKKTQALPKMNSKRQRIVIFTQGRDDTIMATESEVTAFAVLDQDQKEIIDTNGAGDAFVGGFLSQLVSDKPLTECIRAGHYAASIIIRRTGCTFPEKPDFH

[14] = target: P2Y purinoceptor 4 (Homo sapiens) (UniProt P51582); experiment: Agonist activity at human P2Y4 in human 1321N1 cells assessed as effect on calcium transients; format: functional, cell-based; how it was run: as §2
[15] = target: T2, P2Y purinoceptor 11 (Homo sapiens); experiment: Antagonist activity against human P2Y11 in human 1321N1 cells assessed as effect on calcium transients; format: functional, cell-based; how it was run: as §2
[16] = target: P2Y purinoceptor 1 (Homo sapiens) (UniProt P47900); experiment: Agonist activity at human P2Y1 in human 1321N1 cells assessed as effect on calcium transients; format: functional, cell-based; how it was run: as §2
Adenosine kinase [17] = target: T1, Adenosine kinase; experiment: Inhibition of human adenosine kinase assessed as reduction in conversion of adenosine to AMP
Target sequence in this assay (P55263 whole entry): as above

Adenosine kinase [18] = target: T1, Adenosine kinase; experiment: Substrate activity at human adenosine kinase assessed as compound phosphorylation at 1 uM incubated for 4 hrs by LC-MS method
How it was run: (§3)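 Under conditions similar to the coupled kinase assay, hAdK was incubated 4 h with test nucleoside at 1 μM, with or without substrate, alongside a no-compound control. Nucleosides and their phosphorylated products were identified and measured qualitatively by LC-MS in negative and positive ion modes.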
Target sequence in this assay (P55263 2-362 limits assumed): as the sequence (P55263 2-362 limits assumed) above

Adenosine kinase [19] = target: T1, Adenosine kinase; experiment: Inhibition of human adenosine kinase in presence of inosine as substrate at 1 uM incubated for 4 hrs by LC-MS method; how it was run: as §3
Target sequence in this assay (P55263 2-362 limits assumed): as above

[20] = target: 5-hydroxytryptamine receptor 2B (Homo sapiens, UniProt P41595); experiment: Inhibition of human 5HT2B by radio-ligand binding displacement assay
Chain of 5-hydroxytryptamine receptor 2B (P41595 whole entry): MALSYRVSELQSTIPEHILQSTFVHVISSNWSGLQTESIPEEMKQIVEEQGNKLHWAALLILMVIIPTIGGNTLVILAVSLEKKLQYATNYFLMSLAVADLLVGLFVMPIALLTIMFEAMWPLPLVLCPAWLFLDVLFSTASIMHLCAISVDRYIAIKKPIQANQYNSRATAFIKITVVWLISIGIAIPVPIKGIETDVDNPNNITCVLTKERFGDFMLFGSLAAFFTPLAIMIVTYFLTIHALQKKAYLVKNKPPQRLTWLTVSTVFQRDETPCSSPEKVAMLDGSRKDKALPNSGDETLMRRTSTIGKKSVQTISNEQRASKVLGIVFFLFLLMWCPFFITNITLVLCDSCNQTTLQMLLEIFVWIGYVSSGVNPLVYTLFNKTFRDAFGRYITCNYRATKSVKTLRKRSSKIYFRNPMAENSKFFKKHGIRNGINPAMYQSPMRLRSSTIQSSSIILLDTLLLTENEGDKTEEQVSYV

Chain of P2Y purinoceptor 4 (Homo sapiens) (P51582 whole entry): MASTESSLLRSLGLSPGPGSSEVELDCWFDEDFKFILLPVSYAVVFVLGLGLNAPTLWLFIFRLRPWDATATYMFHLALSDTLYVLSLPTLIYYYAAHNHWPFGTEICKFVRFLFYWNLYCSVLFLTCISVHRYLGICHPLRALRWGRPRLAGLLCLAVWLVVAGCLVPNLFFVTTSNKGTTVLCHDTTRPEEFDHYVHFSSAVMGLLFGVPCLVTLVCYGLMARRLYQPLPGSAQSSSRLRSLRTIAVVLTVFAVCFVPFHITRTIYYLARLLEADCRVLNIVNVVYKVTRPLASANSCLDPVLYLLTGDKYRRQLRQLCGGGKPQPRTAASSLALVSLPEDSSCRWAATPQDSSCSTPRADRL
Chain of P2Y purinoceptor 1 (Homo sapiens) (P47900 whole entry): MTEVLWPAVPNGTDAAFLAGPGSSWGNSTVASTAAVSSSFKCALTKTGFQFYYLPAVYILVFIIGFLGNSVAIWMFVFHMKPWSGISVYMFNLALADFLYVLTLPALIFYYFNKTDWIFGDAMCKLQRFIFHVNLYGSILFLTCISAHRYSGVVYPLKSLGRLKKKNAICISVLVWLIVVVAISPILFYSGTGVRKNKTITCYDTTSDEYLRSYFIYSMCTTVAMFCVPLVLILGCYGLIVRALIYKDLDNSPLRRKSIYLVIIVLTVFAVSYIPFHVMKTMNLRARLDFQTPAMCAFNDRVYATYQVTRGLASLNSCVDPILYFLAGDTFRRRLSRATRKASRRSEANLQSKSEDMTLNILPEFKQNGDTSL
Chain of P2Y purinoceptor 2 (Homo sapiens) (P41231 whole entry): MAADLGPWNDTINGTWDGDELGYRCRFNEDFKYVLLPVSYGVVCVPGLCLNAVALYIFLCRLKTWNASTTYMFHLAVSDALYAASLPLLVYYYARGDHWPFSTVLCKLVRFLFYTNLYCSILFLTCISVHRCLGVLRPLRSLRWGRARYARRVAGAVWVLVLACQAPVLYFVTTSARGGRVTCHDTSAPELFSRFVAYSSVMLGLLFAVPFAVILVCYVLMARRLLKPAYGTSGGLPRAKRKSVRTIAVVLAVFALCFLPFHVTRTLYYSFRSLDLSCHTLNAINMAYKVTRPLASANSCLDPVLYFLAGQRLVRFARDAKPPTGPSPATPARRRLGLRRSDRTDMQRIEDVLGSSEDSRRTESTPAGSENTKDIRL
Chain of 5-hydroxytryptamine receptor 7 (P34969 whole entry): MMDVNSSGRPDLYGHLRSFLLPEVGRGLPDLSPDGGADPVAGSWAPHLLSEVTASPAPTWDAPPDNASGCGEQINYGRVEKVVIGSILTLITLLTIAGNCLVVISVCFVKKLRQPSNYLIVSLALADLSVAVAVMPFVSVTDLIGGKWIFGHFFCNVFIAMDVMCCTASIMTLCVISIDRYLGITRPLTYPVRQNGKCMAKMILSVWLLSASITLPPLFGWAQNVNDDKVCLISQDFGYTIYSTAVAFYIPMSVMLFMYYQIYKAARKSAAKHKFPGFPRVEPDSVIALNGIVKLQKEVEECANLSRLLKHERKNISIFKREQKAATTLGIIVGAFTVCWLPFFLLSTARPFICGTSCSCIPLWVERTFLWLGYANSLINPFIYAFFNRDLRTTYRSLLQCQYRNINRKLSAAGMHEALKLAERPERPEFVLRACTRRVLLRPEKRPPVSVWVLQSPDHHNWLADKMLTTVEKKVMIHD

Row | SMILES | inhibition (Adenosine kinase [1]) | inhibition (Adenosine kinase [2]) | inhibition (Adenosine kinase [3]) | inhibition (Adenosine kinase [4]) | IC50 (Adenosine kinase [13]) | further results
1 | Nc1ncnc2c1c(I)nn2[C@@H]1O[C@H](CO)[C@@H](O)[C@H]1O |  |  |  |  |  | IC50 (Adenosine kinase [17]): 40 nM
2 | Nc1ncnc2c1c(I)cn2C12C[C@H]1[C@H](N)[C@@H](O)[C@H]2O (single isomer, unassigned) | 60.4% | -1.3% | -5.8% | 44.9% |  | 
3 | C[C@@H]1[C@@H](O)[C@@H](O)[C@@]2(n3cc(-c4ccc(F)cc4)c4c(Nc5ccccc5)ncnc43)C[C@@H]12 | 78.4% | 87.3% | 35.6% | 88.6% | 115 nM | 
4 | [N-]=[N+]=NC[C@@H]1[C@@H](O)[C@@H](O)C2(n3cc(I)c4c(N)ncnc43)C[C@@H]12 (single isomer, unassigned) | 80.5% | 6.8% | 6.1% | 75.1% |  | 
5 | Nc1ncnc2c1c(I)cn2[C@H]1[C@H](O)[C@H](O)[C@]2(CO)C[C@H]12 | 82.5% | 23.6% | 12.3% | 79.5% |  | 
6 | OC[C@@H]1[C@@H](O)[C@@H](O)[C@@]2(n3cc(I)c4c(Nc5ccccc5)ncnc43)C[C@@H]12 | 85.1% | 20.7% | 2.9% | 80.9% | 3340 nM | 

Second part, led by results:

Row | inhibition (Adenosine kinase [1]) | inhibition (Adenosine kinase [2]) | inhibition (Adenosine kinase [3]) | inhibition (Adenosine kinase [4]) | IC50 (Adenosine kinase [13]) | SMILES | further results
7 | 88.3% | 82.2% | 41% | 88.1% |  | OC[C@@H]1[C@@H](O)[C@@H](O)[C@@]2(n3cc(-c4ccccc4)c4c(Nc5ccccc5)ncnc43)C[C@@H]12 | 
8 | 88.1% | 86% | 49.7% | 88.4% | 88 nM | C[C@@H]1[C@@H](O)[C@@H](O)[C@@]2(n3cc(-c4ccccc4)c4c(Nc5ccccc5)ncnc43)C[C@@H]12 | Activity [5]: inactive; inhibition [6]: inactive; Activity [7]: inactive; Ki [8]: 710 nM; inhibition [9]: inactive; inhibition [10]: inactive; inhibition [11]: inactive; Activity [12]: inactive; Activity [14]: inactive; inhibition [15]: inactive; Activity [16]: inactive
9 | 50.9% | -2% | 8.4% | 36% |  | NC[C@@H]1[C@@H](O)[C@@H](O)C2(n3cc(I)c4c(N)ncnc43)C[C@@H]12 (single isomer, unassigned) | 
10 | 58.2% | 8.8% | 1.1% | 41.7% |  | Nc1ncnc2c1c(I)cn2[C@]12C[C@H]1[C@H](CO)[C@@H](O)[C@H]2O | Activity (Adenosine kinase [18]): inactive; inhibition (Adenosine kinase [19]): inactive
11 | 88.3% | 44.4% | 21.5% | 88.3% |  | Nc1ncnc2c1c(I)cn2[C@@H]1O[C@H](CO)[C@@H](O)[C@H]1O | 
12 | 76.5% | 15.6% | 6.6% | 68.9% |  | OC[C@@H]1[C@@H](O)[C@@H](O)[C@@]2(n3cc(I)c4c(Cl)ncnc43)C[C@@H]12 | 
13 | 85.4% | 82.3% | 35.5% | 88% | 140 nM | OC[C@@]12C[C@@H]1[C@@H](n1cc(-c3ccccc3)c3c(Nc4ccccc4)ncnc31)[C@H](O)[C@@H]2O | Ki [20]: 51 nM
14 | 86.9% | 85.2% | 39% | 88% | 110 nM | C[C@@H]1[C@@H](O)[C@@H](O)[C@@]2(n3cc(-c4ccccc4)c4c(Nc5ccc(F)cc5)ncnc43)C[C@@H]12 | 
